The test system of experiment [1] is MCF7. In words: Antiproliferative activity against human MCF7 cells after 48 hrs by sulforhodamine B method. The experiment is classed as functional. Conditions: MCF7, 48 h. The method in brief: (§1)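 Seeding per well: 5 × 10³ HT-29 cells, or 3.5 × 10³ M21 or MCF-7 cells. Drugs were dissolved fresh in DMSO and serially diluted in medium (final range 100 to 0.3), with DMSO held at 0.12%. Cells were exposed for 48 h, fixed with cold TCA (10% final, 1 h, 4 °C) and stained with 0.1% SRB for 15 min. Dye was solubilized in 10 mM Tris and read at A585. Day-0 OD was subtracted, inhibition was calculated against DMSO cells, and n ≥ 3.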
(In SRB staining, fixed cells bind dye roughly in proportion to their protein.)

Experiment [2] concerns M21. In words: Antiproliferative activity against human M21 cells after 48 hrs by sulforhodamine B method. The experiment is classed as functional. Conditions: M21, 48 h. Put shortly:
as §1

A further experiment has as its system HT-29. In words: Antiproliferative activity against human HT29 cells after 48 hrs by sulforhodamine B method. Format: functional. Conditions: HT-29, 48 h. Put shortly:
as §1

Experiment [3] relates to MCF7. Description: Cell cycle arrest in human MCF7 cells assessed as accumulation at G0/G1 phase at 2 times GI50 after 24 hrs by flow cytometry. The experiment is classed as functional. Put shortly: (§2)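 Cells were trypsinized, PBS-washed, fixed in ice-cold ethanol, and stained with propidium iodide plus RNase for 30 min at room temperature. G0/G1, S and G2/M fractions were measured by flow cytometry.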

Experiment [4] relates to MCF7. Description: Cell cycle arrest in human MCF7 cells assessed as accumulation at S phase at 2 times GI50 after 24 hrs by flow cytometry. Format: functional. Put shortly: as §2
Background: In flow cytometry, cells or beads pass a laser one at a time.

Experiment [5] deals with MCF7. Description: Cell cycle arrest in human MCF7 cells assessed as accumulation at G2/M phase at 2 times GI50 after 24 hrs by flow cytometry. The experiment is classed as functional. The method in brief:
as §2

Experiment [6] has as its system M21. Description: Induction of beta2-tubulin alkylation in human M21 cells at 2 times GI50 after 24 hrs by Western blot analysis. Format: cell-based. The method in brief:
(§3)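 Floating and adherent cells were pooled and lysed in boiled Laemmli buffer; protein was measured by Lowry. 20 µg per lane ran on 10% SDS-PAGE and was blotted with anti-βII-tubulin (1:500), HRP anti-mouse (1:2500) and ECL. Alkylation was scored as a faster-migrating βII-tubulin band.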
For orientation: Immunoblotting shows a protein as a band on a membrane.

The test system of experiment [7] is M21. Description: Induction of beta2-tubulin alkylation in human M21 cells at 2 times GI50 after 48 hrs by Western blot analysis. Format: cell-based. Put shortly:
as §3

The test system of experiment [8] is M21. Description: Inhibition of nuclear translocation of thioredoxin-1 from cytosol in human M21 cells at 2 times GI50 after 16 hrs by immunocytofluorescence. Format: functional, cell-based. The method in brief: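 Cells were fixed in 3.7% formaldehyde (20 min), permeabilized with 0.1% saponin and blocked with 3% BSA. Staining used anti-Trx-1 monoclonal (1:200, 2 h, 37 °C) and Alexa-488 anti-mouse IgG (1:1000, 1 h). Trx-1 cytosol/nucleus localization was read by confocal immunofluorescence.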

Experiment [9] deals with M21. Description: Induction of beta2-tubulin alkylation in human M21 cells at 2 times GI50 by Western blot analysis. Format: cell-based. The method in brief:
as §3

The subject of experiment [10] is M21. Description: Induction of beta2-tubulin alkylation in human M21 cells at 50 nM by Western blot analysis. Format: cell-based. The method in brief: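 Same M21 Western blot workflow (pooled cells, Laemmli lysis, 20 µg on 10% SDS-PAGE, anti-βII-tubulin 1:500, ECL), except that vinblastine, colchicine and paclitaxel were applied at 50 nM for 16, 24 and 48 h at 37 °C. The alkylated form appeared as a lower-apparent-MW band.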

The subject of experiment [11] is M21. In words: Inhibition of nuclear translocation of thioredoxin-1 from cytosol in human M21 cells at 50 nM after 16 hrs by immunocytofluorescence. Format: functional, cell-based. The method in brief:
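Reference agents colchicine or vinblastine were applied at 50 nM to M21 cells on fibronectin-coated coverslips. Cells were fixed in formaldehyde, permeabilized with saponin, and stained with anti-Trx-1 (1:200, 2 h, 37 °C) and Alexa-488 secondary. Nuclear versus cytosolic Trx-1 was assessed by confocal microscopy.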

Experiment [12] concerns M21. Description: Stimulation of nuclear translocation of thioredoxin-1 from cytosol in human M21 cells at 25 µM after 16 hrs by immunocytofluorescence.

The source made the active and inactive calls. The rule behind the calls is not given here.

Regarding `CC1(C)CCC(C)(C)c2cc(NC(=O)NCCCl)ccc21`, the GI50 (commonly the concentration at which growth is held to half of that of the control) with MCF7 [1] was 4.2 µM; with M21 [2], 2.6 µM; in the experiment on HT-29, 1.3 µM. Moreover, the Activity with MCF7 [3] was 6%; with MCF7 [4] it was 20%; in the experiment on MCF7 [5], 74%. Also, the result in the experiment on M21 [6] and in the experiment on M21 [7] was Active. For the same compound, the result with M21 [8] was inactive.

For `CC[C@]1(O)C[C@@H]2CN(CCc3c([nH]c4ccccc34)[C@@](C(=O)OC)(c3cc4c(cc3OC)N(C)[C@H]3[C@@](O)(C(=O)OC)[C@H](OC(C)=O)[C@]5(CC)C=CCN6CC[C@]43[C@@H]65)C2)C1`, the outcome in the experiment with M21 [9], in the experiment with M21 [10] and in the experiment with M21 [11] was inactive.

Turning to `O=C(NCCCl)Nc1ccc2ccccc2c1`, the figures for the Activity with MCF7 [3], with MCF7 [4] and in the experiment with MCF7 [5] were 17%, 38% and 45%, respectively. Moreover, the result with M21 [7] was Active. In addition, in the experiment on M21 [8], the outcome was inactive.

On to `CC(=O)O[C@H]1C(=O)[C@@]2(C)[C@H]([C@H](OC(=O)c3ccccc3)[C@]3(O)C[C@H](OC(=O)[C@H](O)[C@@H](NC(=O)c4ccccc4)c4ccccc4)C(C)=C1C3(C)C)[C@]1(OC(C)=O)CO[C@@H]1C[C@@H]2O` [PACLITAXEL], for which the Activity amounted to 9% in the experiment on MCF7 [3], 11% with MCF7 [4] and 80% in the experiment on MCF7 [5]. Further, the result in the experiment with M21 [9], in the experiment with M21 [10] and in the experiment with M21 [11] was inactive.

On to `O=C(NCCCl)Nc1ccc2c(c1)CCCC2`, for which the GI50 with MCF7 [1] worked out at 7.3 µM; in the experiment on M21 [2] it was 3.7 µM; with HT-29 it was 2 µM. Moreover, the figures for the Activity in the experiment with MCF7 [3], with MCF7 [4] and in the experiment on MCF7 [5] were 10%, 49% and 41%, respectively. The outcome in the experiment on M21 [7] and in the experiment on M21 [8] was Active.

As to `CCC(C)SSc1ncc[nH]1` (configuration not stated) [PX-12], the values for the Activity in the experiment with MCF7 [3], with MCF7 [4] and with MCF7 [5] were 29%, 13% and 58%, respectively. Besides, in the experiment with M21 [9], the outcome was inactive. For the same compound, the result with M21 [12] was Active.

As to `COc1cc2c(c(OC)c1OC)-c1ccc(OC)c(=O)cc1[C@@H](NC(C)=O)CC2`, the result in the experiment with M21 [9], in the experiment with M21 [10] and in the experiment on M21 [11] was inactive.

As to `CCCCCCc1ccc(NC(=O)NCCCl)cc1`, the GI50 came to 6.5 µM in the experiment on MCF7 [1], 3.8 µM with M21 [2] and 2.9 µM in the experiment with HT-29. Moreover, the Activity was found to be 16% in the experiment on MCF7 [3], 41% in the experiment on MCF7 [4] and 43% in the experiment with MCF7 [5]. For the same compound, the outcome in the experiment on M21 [7] was Active. For the same compound, in the experiment with M21 [8], the outcome was inactive.

(Values after ChEMBL document CHEMBL1155843, “Selective alkylation of beta(II)-tubulin and thioredoxin-1 by structurally related subsets of aryl chloroethylureas leading to either anti-microtubules or redox modulating agents” (2008).)
